Results collected from several papers.
Compare with care: the assays were run in different laboratories.
Cell line: MOLM-13
Read-out: cell growth or viability

`c1cc(N2CCC(N3CCOCC3)CC2)ccc1Nc1ccc2ncc(OCC3CCNCC3)nc2c1` has an EC50 of > 30000 nM (XTT; 7 days).
With `NCC(=O)Nc1ccccc1/N=c1\cc(-c2ccc3c(c2)OCO3)oc2ccccc12` the inhibition was 1.52% (CCK-8; 1 µM).
For `Nc1cccc(-c2ccc3ncc(OCC4CCNCC4)nc3c2)c1`, the EC50 was 28300 nM (XTT; 7 days).
With `CN(C)CCNC(=O)c1ccc(-c2nc3ccc4[nH]ncc4c3c3c2CCCC3)cc1` the GI50 was 100 nM (72 h).
`CC1(C)CCC(CN2CCN(c3ccc(C(=O)NS(=O)(=O)c4ccc(NCC5CCOCC5)c([N+](=O)[O-])c4)c(Oc4cnc5[nH]ccc5c4)c3)CC2)=C(c2ccc(Cl)cc2)C1` has a GI50 of 10 nM.
With `COc1ccc2/c(=N/c3ccccc3NC(=O)N3CCOCC3)cc(-c3ccc4c(c3)OCCO4)oc2c1` the inhibition was 3.11% (CCK-8; 1 µM).
`c1ccc(COc2ccc(Nc3ccc4ncc(OCC5CCNCC5)nc4c3)cc2)cc1` has an EC50 of 840 nM (XTT; 7 days).
The GI50 of `CC(C)(C)c1cc(NC(=O)Nc2ccc(-c3cn4c(n3)sc3cc(OCCN5CCOCC5)ccc34)cc2)no1` is reported as 9 nM (72 h).
`O=C(Nc1ccccc1/N=c1\cc(-c2ccc3c(c2)OCCO3)oc2cc(F)ccc12)N1CCOCC1` gave an inhibition of 2.91% (CCK-8; 1 µM).
For `Cc1n[nH]c2ccc3nc(-c4ccc(C(=O)NCCN(C)C)cc4)c4c(c3c12)CCCC4`, the GI50 was 54 nM (72 h).
With `NCCCC(=O)Nc1ccccc1/N=c1\cc(-c2ccc3c(c2)OCO3)oc2ccccc12` the inhibition was 0.08% (CCK-8; 1 µM).
The GI50 of `CN(C)CCNC(=O)c1ccc(-c2nc3ccc4[nH]ncc4c3c3c2CCCCC3)c(F)c1` is reported as 51 nM (72 h).
With `Cc1cc2c(C(=O)O)cccc2n1-c1nc2c(c(NCc3ccccc3)n1)CCCN2` the IC50 was 400 nM (72 h).
For `Cc1n[nH]c2ccc3nc(-c4ccc(C(=O)NCCN(C)C)cc4F)c4c(c3c12)CCCC4`, the GI50 was 47 nM (72 h).
`c1cc(N2CCCCC2)ccc1Nc1cc2ncc(OCC3CCNCC3)nc2cc1-c1ccc(N2CCCCC2)cc1` has an EC50 of 2800 nM (XTT; 7 days).
